Key:
Cytochrome P450 2C8 = biological target: T1, Cytochrome P450 2C8 (Homo sapiens, UniProt P10632); experiment: Inhibition of CYP2C8 (unknown origin) using paclitaxel as substrate; format: ADME
T1 sequence (P10632 whole entry): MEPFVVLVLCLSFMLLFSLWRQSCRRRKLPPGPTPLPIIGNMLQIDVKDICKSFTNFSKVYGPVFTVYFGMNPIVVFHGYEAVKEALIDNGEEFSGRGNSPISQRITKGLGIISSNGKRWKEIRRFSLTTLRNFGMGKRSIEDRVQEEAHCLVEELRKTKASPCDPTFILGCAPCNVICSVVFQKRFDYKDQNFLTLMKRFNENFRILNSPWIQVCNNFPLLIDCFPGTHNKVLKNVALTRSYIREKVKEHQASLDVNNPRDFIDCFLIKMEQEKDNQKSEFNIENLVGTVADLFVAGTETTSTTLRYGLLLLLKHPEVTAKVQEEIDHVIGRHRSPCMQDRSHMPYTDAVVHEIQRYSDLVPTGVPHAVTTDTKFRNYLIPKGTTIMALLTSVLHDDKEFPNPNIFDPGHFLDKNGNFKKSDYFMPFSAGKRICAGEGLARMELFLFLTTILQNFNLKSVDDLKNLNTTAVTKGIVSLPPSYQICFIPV

[1] = Toxicity in female rat assessed as effect on body weight at 250 mg/kg/day, po administered once daily via gavage for 14 days; format: organism-based; conditions: in vivo, 336 h
Glucocorticoid receptor = biological target: T2, Glucocorticoid receptor (Homo sapiens, UniProt P04150); experiment: Antagonist activity at human glucocorticoid receptor expressed in CHO-K1 cells assessed as inhibition of glucocorticoid receptor-dexamethasone coactivator protein-protein interaction incubated for 24 hrs by bioluminescence assay; format: cell-based
T2 sequence (P04150 whole entry): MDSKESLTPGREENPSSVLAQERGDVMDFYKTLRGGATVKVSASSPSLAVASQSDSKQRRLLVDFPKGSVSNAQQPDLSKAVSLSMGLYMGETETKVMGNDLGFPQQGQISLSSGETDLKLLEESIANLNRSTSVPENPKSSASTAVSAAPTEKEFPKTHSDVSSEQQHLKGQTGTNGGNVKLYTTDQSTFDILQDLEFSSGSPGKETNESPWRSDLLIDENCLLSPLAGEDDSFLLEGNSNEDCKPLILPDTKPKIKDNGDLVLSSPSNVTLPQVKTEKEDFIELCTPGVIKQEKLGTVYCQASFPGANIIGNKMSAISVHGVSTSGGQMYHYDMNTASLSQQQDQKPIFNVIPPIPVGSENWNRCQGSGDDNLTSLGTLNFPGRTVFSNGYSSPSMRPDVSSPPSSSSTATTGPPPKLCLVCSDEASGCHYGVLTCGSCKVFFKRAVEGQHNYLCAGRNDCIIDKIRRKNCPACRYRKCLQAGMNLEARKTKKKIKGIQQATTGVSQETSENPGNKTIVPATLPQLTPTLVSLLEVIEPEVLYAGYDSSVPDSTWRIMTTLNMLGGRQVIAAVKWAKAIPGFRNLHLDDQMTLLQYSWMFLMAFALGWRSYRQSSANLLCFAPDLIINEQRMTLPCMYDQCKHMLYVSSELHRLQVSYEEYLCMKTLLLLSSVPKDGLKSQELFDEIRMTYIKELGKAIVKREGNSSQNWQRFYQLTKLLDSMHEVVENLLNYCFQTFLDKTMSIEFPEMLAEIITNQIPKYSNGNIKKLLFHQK

[2] = Toxicity in female rat assessed as effect on food consumption at 250 mg/kg/day, po administered once daily via gavage for 14 days; format: organism-based; conditions: in vivo, 336 h
[3] = Clearance in dog at 0.5 mg/kg, iv; format: ADME, organism-based, Canis lupus familiaris; conditions: in vivo
[4] = AUC in dog at 5 mg/kg, po; format: ADME, organism-based, Canis lupus familiaris; conditions: in vivo
[5] = Oral bioavailability in rat at 5 mg/kg; format: ADME, organism-based; conditions: in vivo
Method in brief: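 Rat PK study. The iv dose of 0.5 mg/kg was given in 10% DMSO, 70% PEG 400 and 20% water. The oral dose of 5 mg/kg was given in 5% DMSO / 95% of 0.2% Tween 80 in 0.25% CMC, adjusted to pH 4 for one compound. Read-outs were CL, Vss, iv t1/2, F, Cmax and AUC.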

CC#C[C@]1(O)CC[C@H]2[C@@H]3CCC4=CC(=O)CC[C@]4(C)[C@H]3[C@@H](c3ccc(N(C)C)cc3)C[C@@]21C
IC50 (Cytochrome P450 2C8): 8 µM | Activity [1]: Non-Toxic | IC50 (Glucocorticoid receptor): 0.016 µM | Activity [2]: Non-Toxic | clearance [3]: 10.2 mL/min/kg | AUC [4]: 5930 ng·h/mL | bioavailability [5]: 62%

— ChEMBL document CHEMBL4406804, “Discovery of a Potent Steroidal Glucocorticoid Receptor Antagonist with Enhanced Selectivity against the Progesterone and Androgen Receptors (OP-3633)” (J Med Chem, 2019)
